Experimental data: ChEMBL document CHEMBL1811848 (Bioorg Med Chem Lett, 2011)

Experiments:
Rattus norvegicus [1] = assay: Toxicity in male Wistar rat assessed as thymus to body weight ratio at 30 mg/kg, po measured after 28 days (reference value: 0.081 +/- 0.013); format: organism-based; set-up: dose 30 mg/kg, route oral; conditions: in vivo, 672 h
Rattus norvegicus [2] = assay: Toxicity in female Wistar rat assessed as adrenal to body weight ratio at 30 mg/kg, po measured after 28 days (reference value: 0.028 +/- 0.001); format: organism-based; set-up: dose 30 mg/kg, route oral; conditions: in vivo, 672 h
Rattus norvegicus [3] = assay: Toxicity in female Wistar rat assessed as liver to body weight ratio at 3 mg/kg, po measured after 28 days (reference value: 3.091 +/- 0.087); format: organism-based; set-up: dose 3 mg/kg, route oral; conditions: in vivo, 672 h
Rattus norvegicus [4] = assay: Toxicity in female Wistar rat assessed as albumin level at 3 mg/kg, po measured after 28 days (reference value: 3.92 +/- 0.18 g.dl); format: organism-based; set-up: dose 3 mg/kg, route oral; conditions: in vivo, 672 h
Rattus norvegicus [5] = assay: Toxicity in male Wistar rat assessed as creatinine level at 3 mg/kg, po measured after 28 days (reference value: 0.47 +/- 0.03 mg/dl); format: organism-based; set-up: dose 3 mg/kg, route oral; conditions: in vivo, 672 h
Rattus norvegicus [6] = assay: Toxicity in male Wistar rat assessed as heart to body weight ratio at 3 mg/kg, po measured after 28 days (reference value: 0.383 +/- 0.012); format: organism-based; set-up: dose 3 mg/kg, route oral; conditions: in vivo, 672 h
Rattus norvegicus [7] = assay: Toxicity in male Wistar rat assessed as SGOT level at 3 mg/kg, po measured after 28 days (reference value: 135.14 +/- 6.89 U/L); format: organism-based; set-up: dose 3 mg/kg, route oral; conditions: in vivo, 672 h
Rattus norvegicus [8] = assay: Toxicity in female Wistar rat assessed as change in body weight at 30 mg/kg, po measured after 28 days relative to control; format: organism-based; set-up: dose 30 mg/kg, route oral; conditions: in vivo, 672 h
In short: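 Wistar rats received 3 or 30 mg/kg orally for 28 days. Body weight was recorded weekly, and the % change in body weight over the study is tabulated.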

Rattus norvegicus [9] = assay: Toxicity in male Wistar rat assessed as creatinine level at 30 mg/kg, po measured after 28 days (reference value: 0.47 +/- 0.03 mg/dl); format: organism-based; set-up: dose 30 mg/kg, route oral; conditions: in vivo, 672 h
Rattus norvegicus [10] = assay: Toxicity in female Wistar rat assessed as hemoglobin level at 3 mg/kg, po measured after 28 days (reference value: 11.90 +/- 0.19 g/dl); format: organism-based; set-up: dose 3 mg/kg, route oral; conditions: in vivo, 672 h
Rattus norvegicus [11] = assay: Toxicity in male Wistar rat assessed as brain to body weight ratio at 3 mg/kg, po measured after 28 days (reference value: 0.658 +/- 0.015); format: organism-based; set-up: dose 3 mg/kg, route oral; conditions: in vivo, 672 h
Rattus norvegicus [12] = assay: Toxicity in female Wistar rat assessed as heart to body weight ratio at 3 mg/kg, po measured after 28 days (reference value: 0.403 +/- 0.010); format: organism-based; set-up: dose 3 mg/kg, route oral; conditions: in vivo, 672 h
[13] = Tmax in fasting Wistar rat at 30 mg/kg, po; format: ADME, organism-based; set-up: dose 30 mg/kg, route oral; conditions: in vivo
In short: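 Fasted male Wistar rats received one oral dose of 30 mg/kg. Plasma Cmax, T1/2 and Tmax are reported as mean ± SD of n = 3.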

Mus musculus [14] = assay: Hypolipidemic activity in db/db mouse assessed as reduction in triglyceride level at 1 mg/kg, po; format: functional; set-up: scale not given: the % may be the effect or the level left
Mus musculus [15] = assay: Hypolipidemic activity in Swiss albino mouse assessed as reduction in triglyceride level at 0.3 mg/kg, po; format: functional; set-up: scale not given: the % may be the effect or the level left
Rattus norvegicus [16] = assay: Toxicity in female Wistar rat assessed as urea level at 30 mg/kg, po measured after 28 days (reference value: 33.05 +/- 2.02 mg/dl); format: organism-based; set-up: dose 30 mg/kg, route oral; conditions: in vivo, 672 h
Mus musculus [17] = assay: Hypolipidemic activity in db/db mouse assessed as reduction in triglyceride level at 3 mg/kg, po; format: functional; set-up: scale not given: the % may be the effect or the level left
Rattus norvegicus [18] = assay: Toxicity in male Wistar rat assessed as SGOT level at 30 mg/kg, po measured after 28 days (reference value: 135.14 +/- 6.89 U/L); format: organism-based; set-up: dose 30 mg/kg, route oral; conditions: in vivo, 672 h
Rattus norvegicus [19] = assay: Toxicity in female Wistar rat assessed as SGPT level at 3 mg/kg, po measured after 28 days (reference value: 30.44 +/- 1.59 U/L); format: organism-based; set-up: dose 3 mg/kg, route oral; conditions: in vivo, 672 h
Rattus norvegicus [20] = assay: Toxicity in female Wistar rat assessed as thymus to body weight ratio at 30 mg/kg, po measured after 28 days (reference value: 0.094 +/- 0.01); format: organism-based; set-up: dose 30 mg/kg, route oral; conditions: in vivo, 672 h
Rattus norvegicus [21] = assay: Toxicity in male Wistar rat assessed as change in body weight at 30 mg/kg, po measured after 28 days relative to control; format: organism-based; set-up: dose 30 mg/kg, route oral; conditions: in vivo, 672 h
Mus musculus [22] = assay: Antihyperglycemic activity in db/db mouse assessed as reduction in plasma glucose level at 0.3 mg/kg, po; format: functional; set-up: scale not given: the % may be the effect or the level left
Rattus norvegicus [23] = assay: Toxicity in female Wistar rat assessed as spleen to body weight ratio at 30 mg/kg, po measured after 28 days (reference value: 0.237 +/- 0.012); format: organism-based; set-up: dose 30 mg/kg, route oral; conditions: in vivo, 672 h
Rattus norvegicus [24] = assay: Toxicity in male Wistar rat assessed as heart to body weight ratio at 30 mg/kg, po measured after 28 days (reference value: 0.383 +/- 0.012); format: organism-based; set-up: dose 30 mg/kg, route oral; conditions: in vivo, 672 h
[25] = biological target: T1, Peroxisome proliferator-activated receptor alpha (Homo sapiens, UniProt Q07869); assay: Transactivation of human PPARalpha expressed in human HepG2 cells co-transfected with PPRE3-TK-Luc by luciferase reporter gene assay; format: cell-based
T1 sequence (Q07869 whole entry): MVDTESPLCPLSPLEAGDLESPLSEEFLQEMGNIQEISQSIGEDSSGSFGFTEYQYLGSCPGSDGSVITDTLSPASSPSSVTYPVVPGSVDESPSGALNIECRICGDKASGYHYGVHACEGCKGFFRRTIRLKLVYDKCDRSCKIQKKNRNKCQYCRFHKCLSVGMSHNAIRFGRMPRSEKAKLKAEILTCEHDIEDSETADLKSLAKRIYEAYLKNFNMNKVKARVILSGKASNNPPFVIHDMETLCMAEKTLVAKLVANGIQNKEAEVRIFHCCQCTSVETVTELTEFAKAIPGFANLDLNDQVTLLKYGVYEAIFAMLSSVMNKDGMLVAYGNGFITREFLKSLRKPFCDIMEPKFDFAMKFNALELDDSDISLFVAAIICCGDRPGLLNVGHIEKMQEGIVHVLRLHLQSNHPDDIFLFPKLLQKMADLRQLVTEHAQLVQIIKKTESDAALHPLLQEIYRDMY

Mus musculus [26] = assay: Antihyperglycemic activity in db/db mouse assessed as reduction in plasma glucose level at 0.03 mg/kg, po; format: functional; set-up: scale not given: the % may be the effect or the level left
Rattus norvegicus [27] = assay: Toxicity in female Wistar rat assessed as urea level at 3 mg/kg, po measured after 28 days (reference value: 33.05 +/- 2.02 mg/dl); format: organism-based; set-up: dose 3 mg/kg, route oral; conditions: in vivo, 672 h
Mus musculus [28] = assay: Hypolipidemic activity in db/db mouse assessed as reduction in triglyceride level at 0.1 mg/kg, po; format: functional; set-up: scale not given: the % may be the effect or the level left
Rattus norvegicus [29] = assay: Toxicity in male Wistar rat assessed as kidney to body weight ratio at 3 mg/kg, po measured after 28 days (reference value: 0.745 +/- 0.012); format: organism-based; set-up: dose 3 mg/kg, route oral; conditions: in vivo, 672 h
Rattus norvegicus [30] = assay: Toxicity in female Wistar rat assessed as ovary to body weight ratio at 30 mg/kg, po measured after 28 days (reference value: 0.039 +/- 0.005); format: organism-based, Female gonad; set-up: dose 30 mg/kg, route oral; conditions: in vivo, 672 h
Rattus norvegicus [31] = assay: Toxicity in female Wistar rat assessed as liver to body weight ratio at 30 mg/kg, po measured after 28 days (reference value: 3.091 +/- 0.087); format: organism-based; set-up: dose 30 mg/kg, route oral; conditions: in vivo, 672 h
Mus musculus [32] = assay: Hypolipidemic activity in db/db mouse assessed as reduction in triglyceride level at 0.01 mg/kg, po; format: functional; set-up: scale not given: the % may be the effect or the level left
Mus musculus [33] = assay: Hypolipidemic activity in Swiss albino mouse assessed as reduction in triglyceride level at 1 mg/kg, po; format: functional; set-up: scale not given: the % may be the effect or the level left
Rattus norvegicus [34] = assay: Toxicity in female Wistar rat assessed as Glucose level at 3 mg/kg, po measured after 28 days (reference value: 69.94 +/- 2.30 mg/dl); format: organism-based; set-up: dose 3 mg/kg, route oral; conditions: in vivo, 672 h

CCO[C@@H](Cc1ccc(OCCc2nc(-c3ccc(C)s3)oc2C)cc1)C(=O)O
Ratio (Rattus norvegicus [1]): 0.075
Ratio (Rattus norvegicus [2]): 0.022
Ratio (Rattus norvegicus [3]): 6.221
Activity (Rattus norvegicus [4]): 4.03 g/dL
Activity (Rattus norvegicus [5]): 0.36 mg/dL
Ratio (Rattus norvegicus [6]): 0.412
Activity (Rattus norvegicus [7]): 193.51 U/L
Activity (Rattus norvegicus [8]): 21.71%
Activity (Rattus norvegicus [9]): 0.37 mg/dL
Activity (Rattus norvegicus [10]): 11.84 g/dL
Ratio (Rattus norvegicus [11]): 0.72
Ratio (Rattus norvegicus [12]): 0.46
Tmax [13]: 40 min
Activity (Mus musculus [14]): 64.2%
Activity (Mus musculus [15]): 80.8%
Activity (Rattus norvegicus [16]): 37.39 mg/dL
Activity (Mus musculus [17]): 55.1%
Activity (Rattus norvegicus [18]): 245.24 U/L
Activity (Rattus norvegicus [19]): 22.46 U/L
Ratio (Rattus norvegicus [20]): 0.066
Activity (Rattus norvegicus [21]): 24.01%
Activity (Mus musculus [22]): 58.2%
Ratio (Rattus norvegicus [23]): 0.26
Ratio (Rattus norvegicus [24]): 0.479
EC50 [25]: 0.31 pM
Activity (Mus musculus [26]): 52.1%
Activity (Rattus norvegicus [27]): 29.19 mg/dL
Activity (Mus musculus [28]): 49.4%
Ratio (Rattus norvegicus [29]): 0.807
Ratio (Rattus norvegicus [30]): 0.024
Ratio (Rattus norvegicus [31]): 7.075
Activity (Mus musculus [32]): 6.6%
Activity (Mus musculus [33]): 82%
Activity (Rattus norvegicus [34]): 91.88 mg/dL
